Our source for the EC50, CC50 and IC50 values is ChEMBL document CHEMBL3286396, “Discovery and Synthesis of C-Nucleosides as Potential New Anti-HCV Agents” (ACS Med Chem Lett, 2014).

The test system of series [1] is Hepatitis C virus. Description: Antiviral activity against Hepatitis C virus genotype 1b infected in human HuH7 cells assessed as inhibition of subgenomic replicon RNA replication after 72 hrs by luciferase reporter assay. Particulars: Huh-7, 72 h. It is filed as functional, cell-based, Hepacivirus hominis. Background: Replicon systems follow genome replication, usually without infectious particles.

Series [2] can be described thus: Cytotoxicity against human HuH7 cells by MTT assay. It is filed as cell-based, Huh-7. The essentials:
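Huh-7-derived HCV replicon cell lines were used, with MTT as the vital dye read-out.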

The nature of series [3]: Inhibition of N-terminal His6-tagged Hepatitis C virus genotype 1b isolate Con1 NS5B RNA-dependent RNA polymerase activity by plate reader analysis.
Series [4] relates to Hepatitis C virus. In words: Antiviral activity against Hepatitis C virus assessed as inhibition of subgenomic replicon RNA replication. It is filed as functional, organism-based, Hepacivirus hominis.
In series [5] the target is T1, DNA polymerase subunit gamma-1 (Homo sapiens, UniProt P54098).
T1 sequence (P54098 whole entry): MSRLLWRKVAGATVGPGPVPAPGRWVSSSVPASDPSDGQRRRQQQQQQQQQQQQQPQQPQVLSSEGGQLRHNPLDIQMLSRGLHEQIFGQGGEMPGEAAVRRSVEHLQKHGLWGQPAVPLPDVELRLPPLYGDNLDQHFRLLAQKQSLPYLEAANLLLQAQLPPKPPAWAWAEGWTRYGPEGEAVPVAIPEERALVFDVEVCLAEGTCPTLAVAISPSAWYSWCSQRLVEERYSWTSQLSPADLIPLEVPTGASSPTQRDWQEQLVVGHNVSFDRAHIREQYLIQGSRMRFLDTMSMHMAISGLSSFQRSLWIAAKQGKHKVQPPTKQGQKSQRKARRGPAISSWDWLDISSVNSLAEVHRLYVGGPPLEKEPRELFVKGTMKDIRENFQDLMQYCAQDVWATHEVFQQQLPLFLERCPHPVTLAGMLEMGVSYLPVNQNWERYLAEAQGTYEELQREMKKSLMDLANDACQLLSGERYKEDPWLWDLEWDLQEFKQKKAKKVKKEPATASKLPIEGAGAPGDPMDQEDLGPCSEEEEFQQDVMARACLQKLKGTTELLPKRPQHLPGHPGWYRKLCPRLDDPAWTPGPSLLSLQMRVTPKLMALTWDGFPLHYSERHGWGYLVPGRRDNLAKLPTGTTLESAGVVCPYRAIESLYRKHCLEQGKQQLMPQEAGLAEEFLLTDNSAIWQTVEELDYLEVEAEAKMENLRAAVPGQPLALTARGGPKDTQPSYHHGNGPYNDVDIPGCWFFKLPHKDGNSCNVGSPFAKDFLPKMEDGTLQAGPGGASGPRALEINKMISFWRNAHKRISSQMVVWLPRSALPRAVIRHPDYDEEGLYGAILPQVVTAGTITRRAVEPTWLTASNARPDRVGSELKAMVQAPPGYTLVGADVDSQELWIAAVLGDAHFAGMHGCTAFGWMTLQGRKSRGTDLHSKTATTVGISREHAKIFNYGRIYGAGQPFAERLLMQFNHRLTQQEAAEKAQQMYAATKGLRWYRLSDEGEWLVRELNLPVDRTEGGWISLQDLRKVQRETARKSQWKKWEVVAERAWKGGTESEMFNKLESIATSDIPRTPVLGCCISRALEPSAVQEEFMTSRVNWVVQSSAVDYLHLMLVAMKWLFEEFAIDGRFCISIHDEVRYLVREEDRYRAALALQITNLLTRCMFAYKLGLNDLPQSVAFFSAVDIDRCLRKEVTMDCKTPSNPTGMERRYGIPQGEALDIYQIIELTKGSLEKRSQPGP
Description: Inhibition of human DNA polymerase gamma. The essentials:
(§1)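 The nucleoside was tested in its triphosphate form against human DNA polymerases α, β and γ.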

The target of series [6] is T2, DNA polymerase alpha catalytic subunit (Homo sapiens, UniProt P09884).
T2 sequence (P09884 whole entry): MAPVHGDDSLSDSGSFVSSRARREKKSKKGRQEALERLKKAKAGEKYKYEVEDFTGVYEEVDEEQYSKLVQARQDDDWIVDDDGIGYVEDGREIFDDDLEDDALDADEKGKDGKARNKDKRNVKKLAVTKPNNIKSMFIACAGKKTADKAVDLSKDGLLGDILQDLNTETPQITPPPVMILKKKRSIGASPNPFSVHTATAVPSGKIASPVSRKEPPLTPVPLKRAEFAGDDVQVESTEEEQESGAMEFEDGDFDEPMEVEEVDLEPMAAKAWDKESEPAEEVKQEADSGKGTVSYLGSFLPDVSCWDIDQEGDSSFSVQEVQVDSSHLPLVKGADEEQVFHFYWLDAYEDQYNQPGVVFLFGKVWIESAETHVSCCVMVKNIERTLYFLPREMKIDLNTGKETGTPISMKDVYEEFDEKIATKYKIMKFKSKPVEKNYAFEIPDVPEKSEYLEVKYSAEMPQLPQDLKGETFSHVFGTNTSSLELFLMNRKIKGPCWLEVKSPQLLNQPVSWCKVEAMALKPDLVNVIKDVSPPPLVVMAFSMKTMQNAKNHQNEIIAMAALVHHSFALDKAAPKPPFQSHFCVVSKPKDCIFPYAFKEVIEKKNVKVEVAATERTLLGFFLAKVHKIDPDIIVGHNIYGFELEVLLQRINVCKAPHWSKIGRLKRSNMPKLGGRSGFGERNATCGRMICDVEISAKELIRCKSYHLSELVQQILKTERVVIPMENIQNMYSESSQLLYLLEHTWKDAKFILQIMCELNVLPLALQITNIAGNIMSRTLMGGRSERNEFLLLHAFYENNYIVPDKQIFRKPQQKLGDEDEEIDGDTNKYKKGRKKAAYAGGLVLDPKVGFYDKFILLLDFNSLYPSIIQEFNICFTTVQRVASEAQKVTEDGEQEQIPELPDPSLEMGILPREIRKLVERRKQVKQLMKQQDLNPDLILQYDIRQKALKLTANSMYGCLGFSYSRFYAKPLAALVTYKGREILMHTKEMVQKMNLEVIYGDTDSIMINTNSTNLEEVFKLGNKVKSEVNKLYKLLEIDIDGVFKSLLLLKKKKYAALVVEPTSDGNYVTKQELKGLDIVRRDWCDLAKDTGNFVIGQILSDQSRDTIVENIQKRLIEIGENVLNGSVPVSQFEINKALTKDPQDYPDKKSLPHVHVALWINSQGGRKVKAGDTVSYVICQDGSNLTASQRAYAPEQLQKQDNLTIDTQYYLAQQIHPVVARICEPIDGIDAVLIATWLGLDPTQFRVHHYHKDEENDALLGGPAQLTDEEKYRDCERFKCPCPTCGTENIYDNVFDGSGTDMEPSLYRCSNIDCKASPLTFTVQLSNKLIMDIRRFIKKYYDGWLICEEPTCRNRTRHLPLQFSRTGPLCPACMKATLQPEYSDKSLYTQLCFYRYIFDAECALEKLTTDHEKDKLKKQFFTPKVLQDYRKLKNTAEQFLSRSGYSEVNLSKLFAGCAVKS
In words: Inhibition of human DNA polymerase alpha. The essentials:
as §1

In series [7] the target is DNA polymerase beta (Homo sapiens, UniProt P06746). Description: Inhibition of human DNA polymerase beta. A digest of the protocol:
as §1

A short description of series [8]: Inhibition of Hepatitis C virus NS5B RNA-dependent RNA polymerase activity. Further details: species or system Hepacivirus hominis.

One may read the EC50 as the concentration at which the effect is half-maximal. As usually defined, the CC50 is the concentration that lowers cell viability or growth by half. A word on the IC50: it is the concentration that inhibits the measured activity by half. Low readings indicate greater potency, high ones weaker potency. Regarding `C[C@@]1(O)[C@H](O)[C@@H](CO)O[C@H]1c1cnc2c(N)ncnn12`, in series [1], the EC50 was found to be 1.3 µM. Besides, the CC50 in series [2] was 34 µM. The same molecule displayed an IC50 in series [3] of 0.55 µM.
Regarding `C[C@@]1(O)[C@H](O)[C@@H](CO)O[C@H]1c1cnc2c(=O)[nH]c(N)nn12`, the EC50 in series [1] was > 100 µM. The 50% cytotoxic concentration (CC50) in series [2] is > 100 µM. The same molecule registered an IC50 in series [3] of 0.31 µM.
As to `C[C@@]1(O)[C@H](O)[C@@H](CO)O[C@H]1n1ccc2c(O)nc(N)nc21`, the EC50 in series [4] is > 50 µM.
For `C[C@@]1(O)[C@H](O)[C@@H](CO)O[C@H]1c1ccc2c(=O)[nH]c(N)nn12`, the EC50 in series [1] is > 100 µM. Moreover, the CC50 in series [2] is > 100 µM. This molecule returned an IC50 in series [3] of 0.21 µM.
Turning to `C[C@@]1(O)[C@H](O)[C@@H](CO)O[C@H]1c1cnn2c(N)ncnc12`, the EC50 in series [1] was > 100 µM. Also, the CC50 in series [2] was > 100 µM. The same molecule displayed an IC50 in series [3] of 33 µM.
With `C[C@@]1(O)[C@H](O)[C@@H](COP(=O)(O)OP(=O)(O)OP(=O)(O)O)O[C@H]1c1ccc2c(N)ncnn12`, the IC50 in series [5], in series [6] and in series [7] was > 100 µM in each case.
As for `C[C@@]1(O)[C@H](O)[C@@H](CO)O[C@H]1n1cnc2c(=O)[nH]c(N)nc21` [2'-B-METHYL-GUANOSINE], in series [4], the EC50 was 2 µM.
With `C[C@@]1(O)[C@H](O)[C@@H](CO)O[C@H]1n1ccc2c(N)ncnc21` [BETA-2'-C-METHYL-7-DEAZA-ADENOSINE], the results for the IC50 in series [8] and in series [3] were 0.07 µM and 0.2 µM, respectively. The EC50 came out at 0.3 µM in series [4] and 0.2 µM in series [1]. Besides, the 50% cytotoxic concentration (CC50) in series [2] is > 100 µM.
